The values that follow come from ChEMBL document CHEMBL1139482, “Synthesis and evaluation of quindoline derivatives as G-quadruplex inducing and stabilizing ligands and potential inhibitors of telomerase” (J Med Chem, 2005).

Activity calls are given as the source filed them. The calls are words filed in the database; no cut-off is given here.

Data set [1] is filed under the species Homo sapiens. The data set is described as follows: Induction of G-quadruplex in G-rich human telomere 21 DNA assessed as circular dichroism spectral change at 50 uM. An outline of the steps: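 Telo21 at 5 μM strand in 10 mM Tris-HCl pH 7.4, no metal ions, compound at 50 μM. Annealed at 90 °C, cooled slowly, held at 4 °C for several hours. CD recorded 320–200 nm, 16 scans at 100 nm/min, 1 nm bandwidth, buffer baseline subtracted.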

The nature of data set [2]: Dissociation constant, pKa of the compound. It is filed as physicochemical. The gist of the method: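 UV titration across pH. Molar extinction coefficient read at the two wavelengths where ε changes most between acidic and basic solution, then plotted against pH. pKa taken as the pH midway between the horizontal sections of the curve.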
Data set [3] in a line: Inhibition of telomerase by TRAP assay. Details: species or system Homo sapiens. The gist of the method: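 Cell-free modified TRAP using A2780 ovarian carcinoma extract, 0.04 μg protein. TS primer extended in TRAP buffer pH 8.3 with 68 mM KCl, 1.5 mM MgCl2, 50 μM dNTPs and [32P]dCTP, agent up to 50 μM final, 20 min at 25 °C. Then 31 PCR cycles; products read by denaturing gel phosphorimaging or filter scintillation counting.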

For data set [4], the species on record is Homo sapiens. The data set is described as follows: Destruction of parallel G-quadruplexes in mixed G-quadruplex human telomere 21 DNA in presence of 0.1 M potassium.
The species entered for data set [5] is Homo sapiens. The data set is described as follows: Induction of G-quadruplex in G-rich human telomere 21 DNA in presence of 100 mM K+ ions by EMSA. The gist of the method:
(§1)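 Native-gel shift of 20 μM telo21 in 10 mM Tris-HCl pH 7.4, with or without 100 mM KCl, heated 95 °C for 10 min then cooled. Compound titrated in at increasing concentrations and incubated 4–8 h at room temperature. Run on native 15% PAGE in TBE for 2 h, silver-stained; G-quadruplex and single-strand bands scored.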

The species named for data set [6] is Homo sapiens. The data set is described as follows: Induction of G-quadruplex in G-rich human telomere 21 DNA by EMSA. An outline of the steps:
as §1

With `OCCNc1c2ccccc2nc2c1[nH]c1ccccc12`, the result in the data set listed under Homo sapiens [1] was Active. In data set [2], the pKa was found to be 8.3. In data set [3], this compound returned a half-inhibitory concentration (IC50) of 2.35 µM.

For `c1ccc2nc3c(cc2c1)[nH]c1ccccc13` [QUINDOLINE], in data set [2], the pKa came out at 4.2. The compound further displayed a half-maximal inhibitory concentration (IC50) in data set [3] of more than 138 µM.

Turning to `c1ccc2c(NCCN3CCOCC3)c3[nH]c4ccccc4c3nc2c1`, the result in the data set filed under Homo sapiens [1], in the data set filed under Homo sapiens [4], in the data set filed under Homo sapiens [5] and in the data set listed under Homo sapiens [6] was Active. Further, the pKa in data set [2] turned out to be 8.4. The compound also gave an IC50 in data set [3] of 0.55 µM.

As for `OCCCNc1c2ccccc2nc2c1[nH]c1ccccc12`, the outcome in the data set listed under Homo sapiens [1] was Active. For the same compound, the pKa in data set [2] is 8.3. In data set [3], this compound registered a concentration for half-maximal inhibition (IC50) of 1.55 µM.

As to `CN(C)CCNc1c2ccccc2nc2c1[nH]c1ccccc12`, in the data set listed under Homo sapiens [1], the outcome was Active. The same compound displayed a pKa in data set [2] of 8.3. In data set [3], this compound had an IC50 of 1.12 µM.

Consider `CN(C)CCNc1c2ccccc2nc2c1oc1ccccc12`, for which, in the data set filed under Homo sapiens [1], the outcome was Active. In data set [2], the pKa worked out at 8.2. The compound also registered a half-inhibitory concentration (IC50) in data set [3] of 7.11 µM.

With `CN(C)CCCNc1c2ccccc2nc2c1[nH]c1ccccc12`, the outcome in the data set filed under Homo sapiens [1] was Active. For the same compound, the pKa in data set [2] amounted to 8.4. In data set [3], this compound displayed a half-maximal inhibitory concentration (IC50) of 0.44 µM.

In the case of `CN(C)CCCNc1c2ccccc2nc2c1oc1ccccc12`, the result in the data set listed under Homo sapiens [1] was Active. For the same compound, the pKa in data set [2] turned out to be 8.3. In addition, in data set [3], the IC50 came out at 3.29 µM.

As to `OCCCNc1c2ccccc2nc2c1oc1ccccc12`, the outcome in the data set listed under Homo sapiens [1] was Active. The pKa in data set [2] was 8.2. In addition, 8.12 µM corresponded to half-maximal inhibition in data set [3] (IC50).

Take `c1ccc2c(NCCN3CCOCC3)c3oc4ccccc4c3nc2c1`: the result in the data set listed under Homo sapiens [1] was Active. For the same compound, in data set [2], the pKa came to 8.2. The half-maximal inhibitory concentration (IC50) in data set [3] is 4.38 µM.

Take `OCCNc1c2ccccc2nc2c1oc1ccccc12`: the result in the data set filed under Homo sapiens [1] was Active. In data set [2], this compound showed a pKa of 8.2. The same compound returned a concentration for half-maximal inhibition (IC50) in data set [3] of 12.3 µM.
